Assay results as given in ChEMBL document CHEMBL4251680, “Catecholic Isoquinolines from Portulaca oleracea and Their Anti-inflammatory and β2-Adrenergic Receptor Agonist Activity” (J Nat Prod, 2018).

Columns and labels:
[1] = test system: RAW264.7; test: cells; details: Mus musculus, RAW264.7, 24 h
[2] = molecular target: T1, Beta-2 adrenergic receptor (Homo sapiens, UniProt P07550); test: Agonist activity at human beta2-AR expressed in CHOK1 cells co-expressing Galpha15 at 100 uM measured after 21 secs to 120 secs by Calcium-4 dye based FLIPR assay relative to 1 uM isoproterenol; format: functional, cell-based
Procedure, shortened: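 CHO-K1/Gα15 cells stably expressing β2-AR, grown in Ham's F12 with 10% FBS, hygromycin B and zeocin. Plated at 1.5 × 10^4 cells/well, 18 h, then loaded with FLIPR Calcium 4 dye for 1 h at 37 °C and 15 min at room temperature. Compounds from DMSO stocks diluted in HBSS/20 mM HEPES pH 7.4, added at 21 s. Read 120 s; stimulation ratio = (ΔRFU − background) relative to isoproterenol.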
Target sequence in this assay (P07550 whole entry, looked up): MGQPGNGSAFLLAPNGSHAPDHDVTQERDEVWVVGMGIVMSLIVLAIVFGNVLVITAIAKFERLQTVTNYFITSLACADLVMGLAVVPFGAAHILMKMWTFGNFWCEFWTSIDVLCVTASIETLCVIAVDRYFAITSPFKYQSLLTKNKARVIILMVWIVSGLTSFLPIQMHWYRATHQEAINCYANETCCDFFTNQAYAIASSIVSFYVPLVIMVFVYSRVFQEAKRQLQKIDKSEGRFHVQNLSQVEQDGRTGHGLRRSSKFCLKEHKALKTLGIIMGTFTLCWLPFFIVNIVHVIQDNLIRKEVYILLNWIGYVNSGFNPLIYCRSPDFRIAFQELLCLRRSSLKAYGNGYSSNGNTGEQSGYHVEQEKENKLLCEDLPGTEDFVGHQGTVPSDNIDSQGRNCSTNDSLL

[3] = molecular target: T1, Beta-2 adrenergic receptor; test: Agonist activity at human beta2-AR expressed in CHOK1 cells co-expressing Galpha15 measured after 21 secs to 120 secs by Calcium-4 dye based FLIPR assay; format: functional, cell-based
Target sequence in this assay (P07550 whole entry): as the sequence (P07550 whole entry, looked up) above

Compound	EC50 [1]	Activity [2]	EC50 [3]
CCOC(=O)CC[C@@H]1NCCc2cc(O)c(O)cc21	36.3 µM	42%	
NCCc1ccc(O)c(O)c1S(=O)(=O)O	310 µM	39.3%	
Oc1cc2c(cc1O)CCN=C2	248 µM	41.1%	
C[C@@H]1NCCc2cc(O)c(O)cc21	58.7 µM	35.5%	
O=C1CC[C@H]2c3cc(O)c(O)cc3CCN12	35.4 µM	70.2%	
NCCc1ccc(O)c(O)c1 [DOPAMINE]	18 µM	86.4%	
O=C1c2cc(O)c(O)cc2CCn2cccc21	225 µM	-11.5%	
Oc1cc2c(cc1O)CC[N+](Cc1ccco1)=C2	87.9 µM	11.4%	
CC1=NCCc2cc(O)c(O)cc21	209 µM	37.7%	
Oc1cc2c(cc1O)C(c1ccco1)=NCC2	18.1 µM	91.8%	5.1 µM
CC(C)C[C@H]1NCCc2cc(O)c(O)cc21	498 µM	70.9%	
O=C1NCCc2cc(O)c(O)cc21	126 µM	0.5%	
Oc1cc2c(cc1O)[C@@H](Cc1ccccc1)NCC2	107 µM	90.8%	0.0879 µM
O=C(NO)c1ccc(O)c(O)c1	82.4 µM		
OCc1ccc(C2=NCCc3cc(O)c(O)cc32)o1	203 µM	70.6%	
